ChEMBL document CHEMBL1139494, “In vitro and in vivo anti-leishmanial activity of triterpenoid saponins isolated from Maesa balansae and some chemical derivatives” (J Med Chem, 2005)
Values after ≈ are worked out from the molar mass of the structure shown.

What was measured:
Leishmania infantum [1] = assay: (§1) Inhibitory concentration against intracellular amastigotes of Leishmania infantum; format: functional
In short: (§2)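 Mouse peritoneal macrophages elicited by intraperitoneal 2% potato starch and harvested ~24 h later in RPMI-1640. Each well held 3 × 10^4 macrophages plus 3 × 10^5 parasites with compound, final 0.5–32 µg/mL, in triplicate. After 5 days at 37 °C, Giemsa-stained intracellular amastigotes counted microscopically, expressed as percent reduction vs untreated; mean of three replicates.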

Leishmania infantum [2] = assay: as §1; format: functional, organism-based; in short: as §2
MRC5 = assay: Cytotoxic concentration against human lung fibroblast MRC-5 cells; format: functional
In short: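 Human lung fibroblasts grown in MEM + 5% heat-inactivated FCS, about 5000 cells/well, exposed to compound in triplicate. Viability read after 7 days with Alamar Blue fluorescent dye and expressed as percent reduction versus untreated wells. CC50 estimated from log-concentration plot; value is mean of three replicates.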

Leishmania infantum [3] = assay: Lowest dose (single subcutaneous administration) causing >90% reduction of liveramastigotes of Leishmania infantum in mouse; format: functional
In short: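 Male BALB/c mice given 10^7 L. infantum amastigotes (from spleen of infected donor hamster) intravenously via lateral tail vein on day 0, three per group. Single subcutaneous dose in isotonic saline (filter-sterilized, diluted from 2 mg/mL stock) given day 0. At 7 days post-treatment, Giemsa-stained liver impression smears scored for amastigotes per liver cell.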

[4] = Leishmania infantum, read-out: IC50

Compound	IC90 (Leishmania infantum [1])	IC50 (Leishmania infantum [2]; [4])	CC50 (MRC5)	Dose (Leishmania infantum [3])	DOSE (Leishmania infantum [3])	IC50 (Leishmania infantum [2])
CC(=O)O[C@@H]1C[C@]2(C)C(=CCC3[C@@]4(C)CC[C@H](O)C(C)(C)C4CC[C@]32C)C2CC(C)(C)[C@@H](OC(=O)c3ccccc3)[C@H](OC(=O)/C=C/c3ccccc3)[C@@]21C=O (stereo partly specified)	> 32 µg/mL	> 32 µg/mL	> 32 µg/mL			
C/C=C(/C)C(=O)O[C@H]1[C@H](OC(=O)/C=C/c2ccccc2)[C@@]23C(CC1(C)C)[C@]1(CCC4[C@@]5(C)CC[C@H](O[C@@H]6OC(C(=O)O)[C@@H](O)C(O[C@@H]7OC(CO)[C@H](O)C(O)[C@@H]7OC7O[C@@H](C)C(O)[C@H](O)C7OC7O[C@@H](C)[C@H](O)C(O)[C@@H]7O)[C@@H]6O[C@@H]6OC(CO)[C@@H](O)C(O)[C@@H]6O)C(C)(C)C5CC[C@@]4(C)[C@]1(C)C[C@H]2O)O[C@@H]3O (stereo partly specified)	0.021 µg/mL (≈ 0.0139 µM)	0.014 µg/mL (≈ 0.00926 µM)	0.1 µg/mL (≈ 0.0662 µM)	0.4 mg/kg		
C/C=C(/C)C(=O)O[C@H]1[C@H](OC(=O)CCc2ccccc2)[C@@]23C(CC1(C)C)[C@]1(CCC4[C@@]5(C)CC[C@H](O[C@@H]6OC(C(=O)O)[C@@H](O)C(O[C@@H]7OC(CO)[C@H](O)C(O)[C@@H]7OC7O[C@@H](C)C(O)[C@H](O)C7OC7O[C@@H](C)[C@H](O)C(O)[C@@H]7O)[C@@H]6O[C@@H]6OC(CO)[C@@H](O)C(O)[C@@H]6O)C(C)(C)C5CC[C@@]4(C)[C@]1(C)C[C@H]2O)O[C@@H]3O (stereo partly specified)	0.03 µg/mL (≈ 0.0198 µM)	0.018 µg/mL (≈ 0.0119 µM)	0.6 µg/mL (≈ 0.396 µM)			
C/C=C(/C)C(=O)O[C@H]1[C@H](OC(=O)/C=C/c2ccccc2)[C@@]2(C=O)C(CC1(C)C)C1=CCC3[C@@]4(C)CC[C@H](O)C(C)(C)C4CC[C@@]3(C)[C@]1(C)C[C@H]2OC(C)=O (stereo partly specified)	> 32 µg/mL	> 32 µg/mL	> 32 µg/mL			
C[C@@H]1[C@H](O)[C@@H](C)/C=C/C=C/C=C/C=C/C=C/C=C/C=C/[C@H](O[C@@H]2O[C@H](C)[C@@H](O)[C@H](N)[C@@H]2O)C[C@@H]2O[C@](O)(C[C@@H](O)C[C@@H](O)[C@H](O)CC[C@@H](O)C[C@@H](O)CC(=O)O[C@H]1C)C[C@H](O)[C@H]2C(=O)O [AMPHOTERICIN B]	0.373 µg/mL (≈ 0.404 µM)	0.285 µg/mL (≈ 0.308 µM)	> 32 µg/mL	>10 mg/kg		
STIBOGLUCONATE [listing 1 of 2 here]	> 32 µg/mL		> 32 µg/mL		> 40 mg/kg	
C/C=C(/C)C(=O)O[C@H]1[C@H](OC(=O)/C=C\c2ccccc2)[C@@]23C(CC1(C)C)[C@]1(CCC4[C@@]5(C)CC[C@H](O[C@@H]6OC(C(=O)O)[C@@H](O)C(O[C@@H]7OC(CO)[C@H](O)C(O)[C@@H]7OC7O[C@@H](C)C(O)[C@H](O)C7OC7O[C@@H](C)[C@H](O)C(O)[C@@H]7O)[C@@H]6O[C@@H]6OC(CO)[C@@H](O)C(O)[C@@H]6O)C(C)(C)C5CC[C@@]4(C)[C@]1(C)C[C@H]2O)O[C@@H]3O (stereo partly specified)	0.094 µg/mL (≈ 0.0622 µM)	0.023 µg/mL (≈ 0.0152 µM)	0.5 µg/mL (≈ 0.331 µM)	>0.8 mg/kg		
C[C@@H]1OC(O[C@H]2C(O)[C@@H](O)C(CO)O[C@H]2OC2[C@H](O)C(C(=O)O)O[C@@H](O[C@H]3CC[C@@]4(C)C(CC[C@]5(C)C4CC[C@]46O[C@H](O)[C@]7(C4CC(C)(C)[C@@H](O)[C@@H]7O)[C@H](O)C[C@]65C)C3(C)C)[C@H]2O[C@@H]2OC(CO)[C@@H](O)C(O)[C@@H]2O)C(OC2O[C@@H](C)[C@H](O)C(O)[C@@H]2O)[C@@H](O)C1O (stereo partly specified)	> 32 µg/mL	> 32 µg/mL	> 32 µg/mL	>40 mg/kg		
C/C=C(/C)C(=O)O[C@H]1[C@H](OC(=O)/C=C/c2ccccc2)[C@@]23C(CC1(C)C)[C@]1(CCC4[C@@]5(C)CC[C@H](O[C@@H]6OC(C(=O)O)[C@@H](O)C(O[C@@H]7OC(CO)[C@H](O)C(O)[C@@H]7OC7O[C@@H](C)C(O)[C@H](O)C7OC7O[C@@H](C)[C@H](O)C(O)[C@@H]7O)[C@@H]6O[C@@H]6OC(CO)[C@@H](O)C(O)[C@@H]6O)C(C)(C)C5CC[C@@]4(C)[C@]1(C)C[C@H]2OC(C)=O)O[C@@H]3O (stereo partly specified)	0.125 µg/mL (≈ 0.0805 µM)	0.041 µg/mL (≈ 0.0264 µM)	8 µg/mL (≈ 5.15 µM)	>0.8 mg/kg		
C[C@@H]1OC(O[C@H]2C(O)[C@@H](O)C(CO)O[C@H]2OC2[C@H](O)C(C(=O)O)O[C@@H](O[C@H]3CC[C@@]4(C)C(CC[C@]5(C)C4CC[C@]46O[C@H](O)[C@]7(C4CC(C)(C)[C@@H](OC(=O)c4ccccc4)[C@@H]7OC(=O)CCc4ccccc4)[C@H](O)C[C@]65C)C3(C)C)[C@H]2O[C@@H]2OC(CO)[C@@H](O)C(O)[C@@H]2O)C(OC2O[C@@H](C)[C@H](O)C(O)[C@@H]2O)[C@@H](O)C1O (stereo partly specified)	0.015 µg/mL (≈ 0.00977 µM)	0.009 µg/mL (≈ 0.00586 µM)	0.3 µg/mL (≈ 0.195 µM)			
C[C@@H]1OC(O[C@H]2C(O)[C@@H](O)C(CO)O[C@H]2OC2[C@H](O)C(C(=O)O)O[C@@H](O[C@H]3CC[C@@]4(C)C(CC[C@]5(C)C4CC[C@]46O[C@H](O)[C@]7(C4CC(C)(C)[C@@H](OC(=O)c4ccccc4)[C@@H]7OC(=O)/C=C\c4ccccc4)[C@H](O)C[C@]65C)C3(C)C)[C@H]2O[C@@H]2OC(CO)[C@@H](O)C(O)[C@@H]2O)C(OC2O[C@@H](C)[C@H](O)C(O)[C@@H]2O)[C@@H](O)C1O (stereo partly specified)	0.031 µg/mL (≈ 0.0202 µM)	0.018 µg/mL (≈ 0.0117 µM)	0.5 µg/mL (≈ 0.326 µM)	0.8 mg/kg		
C/C=C(/C)C(=O)O[C@H]1[C@H](OC(=O)/C=C\c2ccccc2)[C@@]2(C=O)C(CC1(C)C)C1=CCC3[C@@]4(C)CC[C@H](O)C(C)(C)C4CC[C@@]3(C)[C@]1(C)C[C@H]2O (stereo partly specified)	> 32 µg/mL	22 µg/mL (≈ 31.4 µM)	> 32 µg/mL			
CC1(C)CC2C3=CCC4[C@@]5(C)CC[C@H](O)C(C)(C)C5CC[C@@]4(C)[C@]3(C)C[C@@H](O)[C@@]2(C=O)[C@@H](OC(=O)/C=C/c2ccccc2)[C@@H]1OC(=O)c1ccccc1 (stereo partly specified)	> 16 µg/mL	8 µg/mL (≈ 11.1 µM)	32 µg/mL (≈ 44.3 µM)	>40 mg/kg		
C[C@@H]1OC(O[C@H]2C(O)[C@@H](O)C(CO)O[C@H]2OC2[C@H](O)C(C(=O)O)O[C@@H](O[C@H]3CC[C@@]4(C)C(CC[C@]5(C)C4CC[C@]46O[C@H](O)[C@]7(C4CC(C)(C)[C@@H](OC(=O)c4ccccc4)[C@@H]7OC(=O)/C=C/c4ccccc4)[C@H](O)C[C@]65C)C3(C)C)[C@H]2O[C@@H]2OC(CO)[C@@H](O)C(O)[C@@H]2O)C(OC2O[C@@H](C)[C@H](O)C(O)[C@@H]2O)[C@@H](O)C1O (stereo partly specified)	0.012 µg/mL (≈ 0.00782 µM)	0.007 µg/mL (≈ 0.00456 µM)	0.5 µg/mL (≈ 0.326 µM)	0.2 mg/kg		
STIBOGLUCONATE [listing 2 of 2 here]						5.6 µg/mL
CC(=O)O[C@@H]1C[C@]2(C)[C@@]3(CCC4[C@@]5(C)CC[C@H](O[C@@H]6OC(C(=O)O)[C@@H](O)C(O[C@@H]7OC(CO)[C@H](O)C(O)[C@@H]7OC7O[C@@H](C)C(O)[C@H](O)C7OC7O[C@@H](C)[C@H](O)C(O)[C@@H]7O)[C@@H]6O[C@@H]6OC(CO)[C@@H](O)C(O)[C@@H]6O)C(C)(C)C5CC[C@]42C)O[C@H](O)[C@]12C3CC(C)(C)[C@@H](OC(=O)c1ccccc1)[C@@H]2OC(=O)/C=C/c1ccccc1 (stereo partly specified)	0.125 µg/mL (≈ 0.0793 µM)	0.046 µg/mL (≈ 0.0292 µM)	8 µg/mL (≈ 5.08 µM)	>0.8 mg/kg		
CC=C(C)C(=O)O[C@H]1[C@H](OC(=O)/C=C/c2ccccc2)[C@@]2(C=O)C(CC1(C)C)C1=CCC3[C@@]4(C)CC[C@H](O)C(C)(C)C4CC[C@@]3(C)[C@]1(C)C[C@H]2O (stereo partly specified)	> 32 µg/mL	> 32 µg/mL	> 32 µg/mL			
CC1(C)CC2C3=CCC4[C@@]5(C)CC[C@H](O)C(C)(C)C5CC[C@@]4(C)[C@]3(C)C[C@@H](O)[C@@]2(C=O)[C@@H](OC(=O)/C=C\c2ccccc2)[C@@H]1OC(=O)c1ccccc1 (stereo partly specified)	> 32 µg/mL	> 32 µg/mL	> 32 µg/mL			
